Measurements published in publication PMC2748801 (Journal of the American Chemical Society, 2009).
Square brackets hold non-standard residues; d marks the D form. Ends that are not written are not given here. Orn = NCCC[C@H](N)C(=O)O; Dab = NCC[C@H](N)C(=O)O; Dap = NC[C@H](N)C(=O)O

Key:
[1] = system: hairpin from IRES domain IV of HCV (IRES); format: binding; conditions: for Discrimination ratio against IRES RNA: average Kd against other hairpins (RRE, TAR, 16S A-site)/Kd against IRES; for Kd against IRES hairpin (in words): fluorescence anisotropy, 3i and 3j relative to 3d
[2] = Circular dichroism, α-helical content of peptide alone; format: physicochemical; conditions: CD; for helicity (first value): 10 mM H3PO4, 20 °C; for helicity (second value): 50% TFE in 10 mM H3PO4, 20 °C
Method in brief: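 Far-UV CD spectra of each free peptide, with no RNA, at 20 °C under temperature control, in 10 mM H3PO4 and in 50% TFE in the same buffer. Scans ran 190–250 nm with 1 nm bandwidth, 0.5 nm data pitch, 20 nm/min, 16 s response and 0.1 cm path, averaging three accumulations. α-Helical content was calculated from the spectra.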

Ac-LKKLLKLLKKLLKWAG-NH2 [2u]
Discrimination ratio against IRES RNA [1]: 14 | Kd against IRES hairpin (in words) [1]: subnanomolar | helicity (first value) [2]: 20% | helicity (second value) [2]: 52%

Ac-LKKLLKLLKKLWKLAG-NH2 [2t]
Discrimination ratio against IRES RNA [1]: 5.8 | helicity (first value) [2]: 12% | helicity (second value) [2]: 58%

Ac-LKKLLKLLKKWLKLAG-NH2 [2s]
Discrimination ratio against IRES RNA [1]: 5.8 | helicity (first value) [2]: 27% | helicity (second value) [2]: 60%

Ac-LKKLLKLWKKLLKLAG-NH2 [2r]
Discrimination ratio against IRES RNA [1]: 0.67 | helicity (first value) [2]: 14% | helicity (second value) [2]: 59%

Ac-LKKLLKWLKKLLKLAG-NH2 [2q]
Discrimination ratio against IRES RNA [1]: 15 | Kd against IRES hairpin (in words) [1]: subnanomolar | helicity (first value) [2]: 19% | helicity (second value) [2]: 71%

Ac-LKKLWKLLKKLLKLAG-NH2 [2p]
Discrimination ratio against IRES RNA [1]: 3.3 | helicity (first value) [2]: 20% | helicity (second value) [2]: 56%

Ac-LKKWLKLLKKLLKLAG-NH2 [2o]
Discrimination ratio against IRES RNA [1]: 5.5 | helicity (first value) [2]: 4.6% | helicity (second value) [2]: 52%

Ac-WKKLLKLLKKLLKLAG-NH2 [2n]
Discrimination ratio against IRES RNA [1]: 2.4 | Kd against IRES hairpin (in words) [1]: subnanomolar | helicity (first value) [2]: 48% | helicity (second value) [2]: 65%

LKKLLKLLKKLL[Dab]LAG [2h]
Discrimination ratio against IRES RNA [1]: 2.0 | helicity (first value) [2]: 24% | helicity (second value) [2]: 34%

LKKLLKLLKKLL[Dap]LAG [2i]
Discrimination ratio against IRES RNA [1]: 12 | helicity (first value) [2]: 39% | helicity (second value) [2]: 54%

LKKLLKLLKKLL[Dap]WAG [3g]
Discrimination ratio against IRES RNA [1]: 9.4 | helicity (first value) [2]: 41% | helicity (second value) [2]: 63%

LKKLLKLLKKLL[Orn]LAG [2g]
Discrimination ratio against IRES RNA [1]: 3.3 | helicity (first value) [2]: 36% | helicity (second value) [2]: 53%

LKKLLKLL[Dab]KLLKLAG [2e]
Discrimination ratio against IRES RNA [1]: 6.5 | helicity (first value) [2]: 43% | helicity (second value) [2]: 57%

LKKLLKLL[Dap]KLLKLAG [2f]
Discrimination ratio against IRES RNA [1]: 0.6 | helicity (first value) [2]: 25% | helicity (second value) [2]: 57%

LKKLLKLL[Orn]KLLKLAG [2d]
Discrimination ratio against IRES RNA [1]: 9.1 | helicity (first value) [2]: 28% | helicity (second value) [2]: 57%

LKKLLKLL[Orn]KLLKWAG [3f]
Discrimination ratio against IRES RNA [1]: 1.0 | helicity (first value) [2]: 36% | helicity (second value) [2]: 58%

LKKLLKLL[Orn]KLL[Dap]LAG [2k]
Discrimination ratio against IRES RNA [1]: 25 | helicity (first value) [2]: 48% | helicity (second value) [2]: 61%

LKKLLKLL[Orn]KLL[Dap]WAG [3h]
Discrimination ratio against IRES RNA [1]: 1.6 | helicity (first value) [2]: 12% | helicity (second value) [2]: 56%

LKKLLKWLKKLL[Dap]LAG [3c]
Discrimination ratio against IRES RNA [1]: 17 | helicity (first value) [2]: 29% | helicity (second value) [2]: 36%

LKKLLKWL[Orn]KLLKLAG [3b]
Discrimination ratio against IRES RNA [1]: 4.2 | helicity (first value) [2]: 34% | helicity (second value) [2]: 52%

LKKLLKWL[Orn]KLL[Dap]LAG [3d]
Discrimination ratio against IRES RNA [1]: 45 | helicity (first value) [2]: 32% | helicity (second value) [2]: 38%

LKKLL[Dab]LLKKLLKLAG [2b]
Discrimination ratio against IRES RNA [1]: 6.3 | helicity (first value) [2]: 23% | helicity (second value) [2]: 63%

LKKLL[Dab]LLKKLLKWAG [3e]
Discrimination ratio against IRES RNA [1]: 28 | helicity (first value) [2]: 39% | helicity (second value) [2]: 45%

LKKLL[Dab]LLKKLL[Dap]LAG [2l]
Discrimination ratio against IRES RNA [1]: 13 | helicity (first value) [2]: 40% | helicity (second value) [2]: 50%

LKKLL[Dab]LL[Orn]KLLKLAG [2j]
Discrimination ratio against IRES RNA [1]: 6.3 | helicity (first value) [2]: 49% | helicity (second value) [2]: 57%

LKKLL[Dab]LL[Orn]KLL[Dap]LAG [2m]
Discrimination ratio against IRES RNA [1]: 4.9 | helicity (first value) [2]: 49% | helicity (second value) [2]: 69%

LKKLL[Dab]WLKKLLKLAG [3a]
Discrimination ratio against IRES RNA [1]: 10 | helicity (first value) [2]: 29% | helicity (second value) [2]: 55%

LKKLL[Dap]LLKKLLKLAG [2c]
Discrimination ratio against IRES RNA [1]: 2.4 | helicity (first value) [2]: 26% | helicity (second value) [2]: 61%

LKKLL[Orn]LLKKLLKLAG [2a]
Discrimination ratio against IRES RNA [1]: 2.5 | helicity (first value) [2]: 13% | helicity (second value) [2]: 82%
